According to ChEMBL document CHEMBL1159095, “Synthesis and optimization of thiadiazole derivatives as a novel class of substrate competitive c-Jun N-terminal kinase inhibitors” (Bioorg Med Chem, 2010):
Calls of active or inactive are those of the source. The calls are words filed in the database; no cut-off is given here.

Columns and labels:
[1] = target: Mitogen-activated protein kinase 14 (Homo sapiens, UniProt Q16539); test: Inhibition of p38alpha MAPK
[2] = target: T1, Mitogen-activated protein kinase 8 (Homo sapiens, UniProt P45983); test: Inhibition of JNK1 by TR-FRET assay
T1 sequence (P45983 whole entry): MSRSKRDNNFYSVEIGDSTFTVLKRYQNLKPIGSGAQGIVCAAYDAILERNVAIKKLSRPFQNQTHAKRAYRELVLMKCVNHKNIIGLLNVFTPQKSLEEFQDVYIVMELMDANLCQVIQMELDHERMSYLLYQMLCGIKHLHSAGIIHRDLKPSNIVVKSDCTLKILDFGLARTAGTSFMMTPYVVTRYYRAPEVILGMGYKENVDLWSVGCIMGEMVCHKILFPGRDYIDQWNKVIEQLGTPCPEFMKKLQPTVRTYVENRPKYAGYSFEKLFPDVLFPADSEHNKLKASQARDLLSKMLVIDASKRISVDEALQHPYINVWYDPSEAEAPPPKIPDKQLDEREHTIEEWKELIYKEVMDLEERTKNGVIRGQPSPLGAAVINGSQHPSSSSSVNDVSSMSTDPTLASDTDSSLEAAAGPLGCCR
In short: (§1)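 LanthaScreen TR-FRET kinase assay. JNK1 at 35 ng/mL, ATF2 substrate at 400 nM and ATP at 0.2 μM in 50 mM HEPES pH 7.5, 10 mM MgCl2, 1 mM EGTA, 0.01% Brij-35, with compound. Reaction ran 1 hr at room temperature, then terbium-labelled antibody plus EDTA were added.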

[3] = target: T2, Lethal factor (Bacillus anthracis, UniProt P15917); test: Inhibition of Bacillus anthracis anthrax lethal factor
T2 sequence (P15917 whole entry): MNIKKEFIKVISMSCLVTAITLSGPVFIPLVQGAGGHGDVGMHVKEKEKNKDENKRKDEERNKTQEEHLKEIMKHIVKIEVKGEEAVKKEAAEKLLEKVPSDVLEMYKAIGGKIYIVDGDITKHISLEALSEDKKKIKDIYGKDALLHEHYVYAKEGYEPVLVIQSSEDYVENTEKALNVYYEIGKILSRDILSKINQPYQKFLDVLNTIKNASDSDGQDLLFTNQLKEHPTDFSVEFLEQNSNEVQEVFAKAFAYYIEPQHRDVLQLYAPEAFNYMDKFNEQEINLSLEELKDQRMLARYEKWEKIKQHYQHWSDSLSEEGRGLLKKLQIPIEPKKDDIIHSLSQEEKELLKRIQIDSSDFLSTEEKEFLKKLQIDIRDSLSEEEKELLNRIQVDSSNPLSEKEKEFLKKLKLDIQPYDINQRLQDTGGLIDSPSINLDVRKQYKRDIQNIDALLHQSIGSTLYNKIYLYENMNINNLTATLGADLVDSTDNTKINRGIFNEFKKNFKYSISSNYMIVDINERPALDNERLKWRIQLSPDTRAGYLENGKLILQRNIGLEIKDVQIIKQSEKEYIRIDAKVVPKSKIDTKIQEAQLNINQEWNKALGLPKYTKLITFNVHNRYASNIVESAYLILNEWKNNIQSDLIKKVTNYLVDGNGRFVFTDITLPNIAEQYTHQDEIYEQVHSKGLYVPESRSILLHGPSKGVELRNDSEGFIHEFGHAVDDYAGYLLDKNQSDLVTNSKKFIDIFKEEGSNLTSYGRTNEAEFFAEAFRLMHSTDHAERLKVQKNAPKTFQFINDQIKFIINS

[4] = target: RAC-alpha serine/threonine-protein kinase (Homo sapiens, UniProt P31749); test: Inhibition of AKT
Chain of RAC-alpha serine/threonine-protein kinase (P31749 whole entry): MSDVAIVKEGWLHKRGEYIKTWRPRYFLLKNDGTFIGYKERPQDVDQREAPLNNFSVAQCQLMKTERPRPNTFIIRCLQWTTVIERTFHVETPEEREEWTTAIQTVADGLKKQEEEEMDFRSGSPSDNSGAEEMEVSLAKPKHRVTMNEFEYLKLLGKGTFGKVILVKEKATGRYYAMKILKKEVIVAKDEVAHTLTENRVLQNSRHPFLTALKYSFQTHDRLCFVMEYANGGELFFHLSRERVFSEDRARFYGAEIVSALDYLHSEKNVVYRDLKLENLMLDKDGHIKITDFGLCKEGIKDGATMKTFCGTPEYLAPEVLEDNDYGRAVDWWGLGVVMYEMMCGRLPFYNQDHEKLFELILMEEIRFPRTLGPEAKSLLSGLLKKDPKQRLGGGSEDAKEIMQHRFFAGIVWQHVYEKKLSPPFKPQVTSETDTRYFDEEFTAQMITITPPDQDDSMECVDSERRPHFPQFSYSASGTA

[5] = target: T3, Mitogen-activated protein kinase 9 (Homo sapiens, UniProt P45984); test: Displacement of biotin-labeled pep-JIP1from JNK2 by DELFIA assay
In short: (§2)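 Added Eu-labelled anti-GST antibody (300 ng/ml; 1.9 nM), compound in DMSO and GST-JNK2 at 10 nM final. Incubated 1 hr at 0 °C, washed 5 times, enhancement solution added, fluorescence read after 10 min (ex 340, em 615 nm). Controls were unlabelled peptide and no-compound blanks.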
Target sequence in this assay (P45984 whole entry): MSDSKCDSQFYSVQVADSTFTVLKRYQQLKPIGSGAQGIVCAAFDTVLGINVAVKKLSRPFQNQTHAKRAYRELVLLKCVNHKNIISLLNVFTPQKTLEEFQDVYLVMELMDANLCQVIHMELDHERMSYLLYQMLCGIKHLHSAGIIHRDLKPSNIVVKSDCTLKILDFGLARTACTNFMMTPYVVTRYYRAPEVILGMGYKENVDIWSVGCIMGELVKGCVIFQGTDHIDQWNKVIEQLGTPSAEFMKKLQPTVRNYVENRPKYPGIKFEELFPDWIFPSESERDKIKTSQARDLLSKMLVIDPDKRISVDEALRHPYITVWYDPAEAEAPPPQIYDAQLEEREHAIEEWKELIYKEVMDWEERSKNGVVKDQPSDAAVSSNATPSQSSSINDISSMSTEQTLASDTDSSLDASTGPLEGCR

[6] = target: Furin (Homo sapiens, UniProt P09958); test: Inhibition of FURIN
Chain of Furin (P09958 whole entry): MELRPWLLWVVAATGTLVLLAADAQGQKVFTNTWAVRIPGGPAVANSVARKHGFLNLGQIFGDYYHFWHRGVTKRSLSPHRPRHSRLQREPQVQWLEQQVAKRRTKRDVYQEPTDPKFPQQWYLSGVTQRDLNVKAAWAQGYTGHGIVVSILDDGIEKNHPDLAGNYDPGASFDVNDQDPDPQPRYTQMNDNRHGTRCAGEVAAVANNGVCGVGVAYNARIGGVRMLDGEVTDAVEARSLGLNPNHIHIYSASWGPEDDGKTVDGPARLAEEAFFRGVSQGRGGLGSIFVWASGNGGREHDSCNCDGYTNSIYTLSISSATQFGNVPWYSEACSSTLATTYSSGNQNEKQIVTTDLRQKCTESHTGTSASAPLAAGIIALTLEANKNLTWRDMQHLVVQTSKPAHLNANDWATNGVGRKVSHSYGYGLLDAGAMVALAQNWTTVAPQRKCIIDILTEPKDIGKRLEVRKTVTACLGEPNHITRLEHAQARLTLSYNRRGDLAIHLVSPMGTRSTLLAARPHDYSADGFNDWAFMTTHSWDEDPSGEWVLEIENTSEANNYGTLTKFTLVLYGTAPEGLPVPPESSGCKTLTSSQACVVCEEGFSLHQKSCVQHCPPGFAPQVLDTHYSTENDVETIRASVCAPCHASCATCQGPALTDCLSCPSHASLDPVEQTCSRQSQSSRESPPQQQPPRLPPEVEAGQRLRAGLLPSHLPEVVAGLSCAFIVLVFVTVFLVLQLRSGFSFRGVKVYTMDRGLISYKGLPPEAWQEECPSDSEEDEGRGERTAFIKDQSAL

[7] = Permeability assessed as drug flux at pH 7.4 by PAMPA assay; type: ADME
In short: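 PAMPA: filter impregnated with 1-20% phospholipid in organic solvent over an acceptor plate of aqueous buffer at pH 7.4. Donor added from a 20 μM stock (DMSO <2%). An equilibrium plate was prepared in parallel, and percent flux was calculated from acceptor versus equilibrium concentrations. Reference compounds included.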

[8] = Inhibition of JNK-mediated TNF-alpha-stimulated c-Jun phosphorylation by cell-based TR-FRET assay
In short: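 HeLa cells stably expressing GFP-c-Jun(1-79) plated at 10000/well in Opti-MEM with 1% charcoal/dextran-treated FBS, no phenol red, and left overnight. Pretreated 60 min with compound, then stimulated 30 min with TNF-alpha at 2 ng/ml. Lysed in buffer containing 2 nM terbium anti-phospho-c-Jun (Ser73) antibody and equilibrated 1 h at room temperature. TR-FRET ratio Em520/Em490 read with excitation at 340 nm.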

[9] = Metabolic stability in rat plasma assessed as compound remaining after 30 mins by LC/MS-MS; type: ADME, cell-free; conditions: read-out: Stability
In short: (§3)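 Compound at 1 μM (2.5% final DMSO) incubated in fresh rat plasma at 37 °C. Reactions stopped at 0, 30 and 60 min with two volumes of methanol containing internal standard, then precipitated, centrifuged and analysed by LC-MS. Percent parent remaining relative to 0 min calculated from peak-area ratios to internal standard. Run in duplicate with a plasma-labile positive control.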

[10] = target: Mitogen-activated protein kinase 9 (Homo sapiens, UniProt P45984, C163S); test: Inhibition of JNK2 C163S mutant by isothermal calorimetry
Chain of Mitogen-activated protein kinase 9 (Homo sapiens, UniProt P45984, C163S) (P45984 whole entry C163S): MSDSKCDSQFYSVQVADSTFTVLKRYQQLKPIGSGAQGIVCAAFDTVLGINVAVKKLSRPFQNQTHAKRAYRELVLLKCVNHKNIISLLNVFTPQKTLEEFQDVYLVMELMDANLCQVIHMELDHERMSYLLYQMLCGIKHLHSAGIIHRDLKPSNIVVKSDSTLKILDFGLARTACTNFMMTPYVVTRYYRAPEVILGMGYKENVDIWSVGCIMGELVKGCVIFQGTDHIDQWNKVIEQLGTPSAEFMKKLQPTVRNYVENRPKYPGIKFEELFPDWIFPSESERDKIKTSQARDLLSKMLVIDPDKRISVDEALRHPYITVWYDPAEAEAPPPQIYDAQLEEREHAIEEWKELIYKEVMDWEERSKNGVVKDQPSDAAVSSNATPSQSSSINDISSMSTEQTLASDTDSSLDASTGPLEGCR
In short: (§4)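 Isothermal titration calorimetry at 25 °C. C163S or wild-type JNK2 at 50 μM in 20 mM sodium phosphate pH 7.4 with 5% DMSO and 0.01% Triton X-100. Titrant at 750 μM in the same buffer.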

[11] = target: T3, Mitogen-activated protein kinase 9; test: Inhibition of wild-type JNK2 by isothermal calorimetry; in short: as §4
Target sequence in this assay (P45984 whole entry): as the sequence (P45984 whole entry) above

[12] = Metabolic stability in rat plasma assessed as compound remaining after 60 mins by LC/MS-MS; type: ADME, cell-free; conditions: read-out: Stability; in short: as §3
[13] = target: T3, Mitogen-activated protein kinase 9; test: Displacement of biotin-labeled pep-JIP1from JNK2 at 50 uM by DELFIA assay; in short: as §2
Target sequence in this assay (P45984 whole entry, looked up): as the sequence (P45984 whole entry) above

[14] = target: T1, Mitogen-activated protein kinase 8; test: Inhibition of JNK1 up to 25 uM by TR-FRET assay
In short: as §1, with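 “added. After a further hour, the 520/495 nm emission ratio was read.” for “added.”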

Chain of Mitogen-activated protein kinase 14 (Q16539 whole entry): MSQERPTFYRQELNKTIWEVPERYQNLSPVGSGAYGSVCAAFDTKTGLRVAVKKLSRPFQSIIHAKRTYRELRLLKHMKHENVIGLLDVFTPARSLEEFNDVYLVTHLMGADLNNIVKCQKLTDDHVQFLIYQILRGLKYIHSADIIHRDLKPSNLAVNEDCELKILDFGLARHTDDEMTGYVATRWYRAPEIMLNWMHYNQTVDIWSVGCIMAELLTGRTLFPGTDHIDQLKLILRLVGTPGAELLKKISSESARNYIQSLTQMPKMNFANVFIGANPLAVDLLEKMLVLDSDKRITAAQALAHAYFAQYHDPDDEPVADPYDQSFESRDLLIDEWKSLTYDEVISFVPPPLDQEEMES

For `CCC(C)Nc1nnc(Sc2ncc([N+](=O)[O-])s2)s1` (stereo not given), the IC50 [1] was > 100 µM, the IC50 [2] was 3 µM and the IC50 [3] was > 100 µM. The IC50 [4] was > 100 µM, the IC50 [5] was 0.14 µM and the IC50 [6] was > 50 µM. The permeability [7] was 7.9%, the IC50 [8] was 20 µM and the remaining at 0.5 h [9] was 90%.

`O=[N+]([O-])c1cnc(Sc2nnc(O)n2-c2ccc3c(c2)OCCO3)s1` showed a Kd [10] of 51.1 µM, an IC50 [5] of 0.5 µM and a permeability [7] of 5.5%. For the same compound, the Kd [11] was 8.1 µM and the remaining at 1 h [12] was 0%.

For `O=[N+]([O-])c1cnc(Sc2nnc(NCc3ccccc3)s2)s1`, the inhibition [13] was 20% and the inhibition [14] was “inactive”.

For `COc1ccc(CCNc2nnc(Sc3ncc([N+](=O)[O-])s3)s2)cc1OC`, the IC50 [1] was > 100 µM, the Kd [10] was 1.9 µM and the IC50 [2] was 5.7 µM. For the same compound, the IC50 [3] was > 100 µM, the IC50 [4] was > 100 µM and the IC50 [5] was 0.1 µM. For the same compound, the IC50 [6] was > 50 µM, the permeability [7] was 76.3% and the remaining at 1 h [12] was 68%. It also gave a remaining at 0.5 h [9] of 6.05%.

In the case of `COc1ccc(CNc2nnc(Sc3ncc([N+](=O)[O-])s3)s2)cc1`, the IC50 [2] is reported as 9.1 µM, the IC50 [5] is reported as 0.1 µM and the IC50 [8] is reported as 21 µM.

`CCNc1nnc(Sc2ncc([N+](=O)[O-])s2)s1` showed an IC50 [2] of 100 µM and an IC50 [5] of 10 µM.

`O=[N+]([O-])c1cnc(Sc2nnc(NCC3CCCO3)s2)s1` (stereo not given) showed an IC50 [2] of 10 µM and an IC50 [5] of 0.47 µM.

With `COCCNc1nnc(Sc2ncc([N+](=O)[O-])s2)s1` the IC50 [1] was > 100 µM, the Kd [10] was 4.2 µM and the IC50 [2] was 4.8 µM. For the same compound, the IC50 [3] was > 100 µM, the IC50 [4] was > 100 µM and the IC50 [5] was 0.16 µM. The IC50 [6] was > 50 µM, the permeability [7] was 49.8% and the IC50 [8] was 8 µM. It also gave a Kd [11] of 2.8 µM, a remaining at 1 h [12] of 35% and a remaining at 0.5 h [9] of 79.7%.

For `CCCNc1nnc(Sc2ncc([N+](=O)[O-])s2)s1`, the IC50 [1] was > 100 µM, the Kd [10] was 7.2 µM and the IC50 [2] was 6.7 µM. For the same compound, the IC50 [3] was > 100 µM, the IC50 [4] was > 100 µM and the IC50 [5] was 0.29 µM. For the same compound, the IC50 [6] was > 50 µM, the permeability [7] was 30% and the Kd [11] was 9.4 µM. For the same compound, the remaining at 1 h [12] was 42% and the remaining at 0.5 h [9] was 48.1%.

For `CC(C)(C)Nc1nnc(Sc2ncc([N+](=O)[O-])s2)s1`, the inhibition [13] was 20% and the inhibition [14] was “inactive”.

For `CCCCNc1nnc(Sc2ncc([N+](=O)[O-])s2)s1`, the inhibition [13] was 20% and the inhibition [14] was “inactive”.
